According to ChEMBL document CHEMBL1133729, “Design, synthesis, and structure-activity relationships of phthalimide-phenylpiperazines: a novel series of potent and selective alpha(1)(a)-adrenergic receptor antagonists” (J Med Chem, 2000):

How the values were obtained:
[1] = biological target: T1, Alpha-1B adrenergic receptor (Homo sapiens, UniProt P35368); experiment: Binding affinity towards cloned human alpha-1B adrenergic receptor was determined using [125]-HEAT as radioligand
T1 sequence (P35368 whole entry): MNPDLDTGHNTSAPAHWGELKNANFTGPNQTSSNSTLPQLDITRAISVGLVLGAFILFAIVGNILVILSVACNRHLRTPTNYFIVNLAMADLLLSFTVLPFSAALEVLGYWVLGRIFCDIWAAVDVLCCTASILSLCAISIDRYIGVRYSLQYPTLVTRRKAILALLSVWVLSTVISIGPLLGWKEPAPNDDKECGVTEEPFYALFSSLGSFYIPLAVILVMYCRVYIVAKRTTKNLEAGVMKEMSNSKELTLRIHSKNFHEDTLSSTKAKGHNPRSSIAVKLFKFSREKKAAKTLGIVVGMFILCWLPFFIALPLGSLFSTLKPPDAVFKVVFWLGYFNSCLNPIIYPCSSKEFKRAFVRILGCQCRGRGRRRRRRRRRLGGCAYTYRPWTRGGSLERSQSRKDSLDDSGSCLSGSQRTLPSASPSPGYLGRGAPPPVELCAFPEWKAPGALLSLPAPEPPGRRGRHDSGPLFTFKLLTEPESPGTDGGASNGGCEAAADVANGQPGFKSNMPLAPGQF
In short: (§1)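 Human α1a, α1b and α1d cDNAs transiently expressed in COS-1 cells (DEAE-dextran); membranes harvested 72 h post-transfection. Competition versus 50 pM [125I]HEAT (final), 0.1 pM–10 μM test compound in half-log steps, in TNE buffer pH 7.4. Membrane protein 0.1 μg (α1a, α1b) or 2.6 μg (α1d); 1 h at 25 °C. Filtration, scintillation counting; Ki = IC50/(1 + [L]/Kd). Ratios are subtype Ki over α1a Ki.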

[2] = biological target: T2, Alpha-1D adrenergic receptor (Homo sapiens, UniProt P25100); experiment: Binding affinity towards cloned human alpha-1D adrenergic receptor was determined using [125]-HEAT as radioligand; in short: as §1
T2 sequence (P25100 whole entry): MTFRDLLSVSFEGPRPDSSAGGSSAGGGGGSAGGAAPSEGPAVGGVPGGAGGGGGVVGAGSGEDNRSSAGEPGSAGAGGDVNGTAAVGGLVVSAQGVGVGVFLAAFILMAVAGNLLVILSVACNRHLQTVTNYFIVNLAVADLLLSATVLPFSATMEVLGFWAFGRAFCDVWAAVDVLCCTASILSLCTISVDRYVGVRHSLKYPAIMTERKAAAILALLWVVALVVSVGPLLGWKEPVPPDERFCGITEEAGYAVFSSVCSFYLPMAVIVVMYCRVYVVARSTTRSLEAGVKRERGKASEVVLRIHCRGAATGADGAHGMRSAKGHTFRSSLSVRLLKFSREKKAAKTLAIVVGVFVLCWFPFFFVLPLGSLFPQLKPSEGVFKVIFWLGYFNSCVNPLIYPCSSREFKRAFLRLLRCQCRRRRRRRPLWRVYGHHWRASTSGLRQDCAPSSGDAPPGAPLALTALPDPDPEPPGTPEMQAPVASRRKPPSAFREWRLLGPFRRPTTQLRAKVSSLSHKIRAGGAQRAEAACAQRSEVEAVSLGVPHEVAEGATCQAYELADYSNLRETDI

[3] = biological target: Adrenergic receptors; alpha-1 A & B (Homo sapiens) (UniProt P35348+P35368); experiment: Ratio of binding affinity towards Alpha1b to Alpha-1A; format: protein assay; in short: as §1
[4] = biological target: T3, Alpha-1A adrenergic receptor (Homo sapiens, UniProt P35348); experiment: Binding affinity towards cloned human alpha-1A adrenergic receptor was determined using [125]-HEAT as radioligand
T3 sequence (P35348 whole entry): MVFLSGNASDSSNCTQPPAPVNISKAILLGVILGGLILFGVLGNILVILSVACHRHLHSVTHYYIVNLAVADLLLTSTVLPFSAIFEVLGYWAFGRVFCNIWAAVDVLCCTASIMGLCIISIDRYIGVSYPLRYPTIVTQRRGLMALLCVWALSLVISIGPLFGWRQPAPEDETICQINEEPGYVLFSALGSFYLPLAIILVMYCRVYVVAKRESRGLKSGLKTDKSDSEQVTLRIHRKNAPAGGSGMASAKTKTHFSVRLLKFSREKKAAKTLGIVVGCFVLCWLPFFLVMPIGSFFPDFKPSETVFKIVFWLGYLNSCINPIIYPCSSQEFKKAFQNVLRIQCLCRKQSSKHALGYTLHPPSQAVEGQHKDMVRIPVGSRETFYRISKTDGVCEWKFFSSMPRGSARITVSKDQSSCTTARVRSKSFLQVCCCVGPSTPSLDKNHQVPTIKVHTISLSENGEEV

[5] = test system: Alpha-1D/Alpha-1A adrenergic receptor (Homo sapiens); experiment: Ratio of binding affinity towards Alpha1d to Alpha-1A

| SMILES | Ki [1] [µM] | Ki [2] [µM] | Ratio [3] | Ki [4] [µM] | Ratio [5] |
| --- | --- | --- | --- | --- | --- |
| CC(C)Oc1ccccc1N1CCN(C[C@H](O)CNC(=O)c2ccc3c(c2)C(=O)N(c2cccc(F)c2)C3=O)CC1 | > 2 | 0.063 | > 250 | 0.008 |  |
| CC(C)Oc1ccccc1N1CCN(CC(O)CNC(=O)c2ccc3c(c2)C(=O)N(c2cccc(F)c2)C3=O)CC1 (stereo not given) | > 2 | 0.075 | > 1220 | 0.0015 |  |
| CC(C)Oc1ccccc1N1CCN(CC(O)CNC(=O)c2ccc3c(c2)C(=O)N(c2ccc(C(C)(C)C)cc2)C3=O)CC1 (stereo not given) | > 2 | 0.075 | > 650 | 0.00305 |  |
| COc1ccccc1N1C(=O)c2ccc(C(=O)NCC(O)CN3CCN(c4ccccc4OC(C)C)CC3)cc2C1=O (stereo not given) | 1.64 | 0.072 | 1110 | 0.00147 |  |
| CCOc1ccccc1N1CCN(CC(O)CNC(=O)c2ccc3c(c2)C(=O)N(c2cccc(F)c2)C3=O)CC1 (stereo not given) | > 2 | 0.137 | > 470 | 0.00425 |  |
| CC(C)Oc1ccccc1N1CCN(CCCNC(=O)c2ccc3c(c2)C(=O)N(c2ccc(N(C)C)cc2)C3=O)CC1 | 0.465 | 0.015 | 2580 | 0.00018 |  |
| COc1ccc(N2C(=O)c3ccc(C(=O)NCC(O)CN4CCN(c5ccccc5OC(C)C)CC4)cc3C2=O)cc1OC (stereo not given) | > 2 | 0.056 | > 2040 | 0.00098 | 57 |
| COC(CNC(=O)c1ccc2c(c1)C(=O)N(c1cccc(F)c1)C2=O)CN1CCN(c2ccccc2OC(C)C)CC1 (stereo not given) | > 2 | 0.407 | > 290 | 0.0069 |  |
| CC(C)Oc1ccccc1N1CCN(C[C@@H](O)CNC(=O)c2ccc3c(c2)C(=O)N(c2ccc(O)cc2)C3=O)CC1 | > 2 | 0.137 | > 4350 | 0.00046 |  |
| CC(C)Oc1ccccc1N1CCN(CC(O)CNC(=O)c2ccc3c(c2)C(=O)N(c2ccc(Cl)cc2)C3=O)CC1 (stereo not given) | 0.606 | 0.055 | 640 | 0.00095 |  |
| Cc1ccc(N2C(=O)c3ccc(C(=O)NCC(O)CN4CCN(c5ccccc5OC(C)C)CC4)cc3C2=O)cc1 (stereo not given) | > 2 | 0.062 | > 3030 | 0.00066 |  |
| CC(C)Oc1ccccc1N1CCN(CC(O)CNC(=O)c2ccc3c(c2)C(=O)N(c2ccccc2)C3=O)CC1 (stereo not given) | > 2 | 0.065 | > 1820 | 0.0009 | 72 |
| CC(C)Oc1ccccc1N1CCN(CC(O)CNC(=O)c2ccc3c(c2)C(=O)N(c2ccc(N(C)C)cc2)C3=O)CC1 (stereo not given) | > 2 | 0.04 | > 2000 | 0.0008 |  |
| CC(C)Oc1ccccc1N1CCN(CC(O)CNC(=O)c2ccc3c(c2)C(=O)N(c2ccc(O)cc2)C3=O)CC1 (stereo not given) | > 2 | 0.028 | > 2270 | 0.00088 |  |
| CC(C)Oc1ccccc1N1CCN(CCCNC(=O)c2ccc3c(c2)C(=O)N(c2ccc(O)cc2)C3=O)CC1 | 0.255 | 0.01 | 1270 | 0.0002 | 50 |
| CC(C)Oc1ccccc1N1CCN(CC(O)CNC(=O)c2ccc3c(c2)C(=O)N(c2ccc(Cl)c(Cl)c2)C3=O)CC1 (stereo not given) | 1.23 | 0.051 | 1030 | 0.00119 | 43 |

Now from value to molecule:

| Ki [1] [µM] | Ki [2] [µM] | Ratio [3] | Ki [4] [µM] | Ratio [5] | SMILES |
| --- | --- | --- | --- | --- | --- |
| > 2 | 0.051 |  |  |  | COc1ccc(N2C(=O)c3ccc(C(=O)NCC(O)CN4CCN(c5ccccc5OC(C)C)CC4)cc3C2=O)cc1 (stereo not given) |
| 0.605 | 0.041 | 800 | 0.00076 | 54 | CC(C)Oc1ccccc1N1CCN(CC(O)CNC(=O)c2ccc3c(c2)C(=O)N(c2cccc(Cl)c2)C3=O)CC1 (stereo not given) |
| > 1.66 | 0.111 | > 1100 | 0.0015 |  | CC(C)Oc1ccccc1N1CCN(CC(O)CNC(=O)c2ccc3c(c2)C(=O)N(c2ccc(F)cc2)C3=O)CC1 (stereo not given) |
| > 2 | 0.052 |  |  |  | COc1ccc(N2C(=O)c3ccc(C(=O)NC[C@@H](O)CN4CCN(c5ccccc5OC(C)C)CC4)cc3C2=O)cc1 |
| > 2 | 0.152 | > 1640 | 0.00122 | 125 | COc1cc(N2C(=O)c3ccc(C(=O)NCC(O)CN4CCN(c5ccccc5OC(C)C)CC4)cc3C2=O)cc(OC)c1OC (stereo not given) |
| > 2 | 0.073 | > 2220 | 0.0009 |  | Cc1cccc(N2C(=O)c3ccc(C(=O)NCC(O)CN4CCN(c5ccccc5OC(C)C)CC4)cc3C2=O)c1 (stereo not given) |
| > 2 | 0.038 | > 1110 | 0.0018 |  | CC(C)Oc1ccccc1N1CCN(CC(O)CNC(=O)c2ccc3c(c2)C(=O)N(c2ccc([N+](=O)[O-])cc2)C3=O)CC1 (stereo not given) |
| > 1.75 | 0.124 |  |  |  | COc1ccc(N2C(=O)c3ccc(C(=O)NC[C@H](O)CN4CCN(c5ccccc5OC(C)C)CC4)cc3C2=O)cc1 |
| > 2 | 0.54 | > 90 | 0.022 |  | COc1ccccc1N1CCN(CC(O)CNC(=O)c2ccc3c(c2)C(=O)N(c2cccc(F)c2)C3=O)CC1 (stereo not given) |
